Source: ChEMBL document CHEMBL4513216, “Probing the Open Global Health Chemical Diversity Library for Multistage-Active Starting Points for Next-Generation Antimalarials” (ACS Infect Dis, 2020)

Test: Toxicity liver stage against HepG2, at 10uM
Format: cell-based
Design: test concentration 10 uM, cell line HepG2-A16-CD81EGFP
Details: human, HepG2-A16-CD81EGFP cells; read-out: INHIBITION
Method in brief: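 Uninfected HepG2-A16-CD81EGFP cells, 3 × 10^3 per well, 1536-well, plated on prespotted compound at 10 μM final, parasite-free screening media added to match infected plates; puromycin 10 μM positive, DMSO 0.5% negative; run in parallel with 48 h PbLuc assay at 37 °C, 5% CO2; viability by CellTiter-Glo luminescence, normalized to controls.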

Row | SMILES | cytotoxicity at 10 µM [%]
1 | Cc1cccnc1NC(=O)C1CSc2ncc(C)c(=O)n2C1 (configuration not stated) | -1.62
2 | CC(C)(C)CC(=O)NCCn1ccc(-c2ccncc2)n1 | -3.4
3 | O=C(NCC1CC1)C1CCC2(CCN(C(=O)c3ccoc3)CC2)O1 (configuration not stated) | 4.97
4 | Cc1nnc(N2C[C@@H]3CCCO[C@@H]3[C@H](N(C)C)C2)s1 | 17.5
5 | O=C1NC2(CCN(C(=O)Cc3ccsc3)CC2)CC1c1ccccc1 (configuration not stated) | -2.04
6 | CN1CC(=O)N(c2cccc(F)c2)CC12CCN(Cc1ccccn1)C2 (configuration not stated) | 2.49
7 | C[C@@H]1C[C@@H]2CCN(C(=O)c3cnccn3)C[C@H]2O1 | -10.6
8 | CCOC(=O)CNC(=O)c1cc(-c2ccccc2)nc2ncnn12 | -5.75
9 | CCN(CC)C(=O)CCn1ncc2c(Cl)cccc21 | 12.4
10 | Cc1nc(N2CCOCC2)sc1C(=O)NCC(C)(C)N1CCCCC1 | 5.7
11 | Cc1nc(-c2ccc(CNS(=O)(=O)N(C)C)cc2)ccc1C(N)=O | -8.53
12 | Cc1ccc(S(=O)(=O)NCc2[nH]ncc2Br)cc1C | 5.23
13 | CCC(C)NC(=O)c1sccc1-n1cnnn1 (configuration not stated) | 5.45
14 | CCCS(=O)(=O)CCN1CCN(C(C#N)c2ccccc2)CC1 (configuration not stated) | -5.02
15 | CC(C)Cc1nc(C[S+]([O-])CC(=O)NCc2ccccc2)no1 (configuration not stated) | -6.45
16 | Cc1ncc2c(n1)CN(Cc1nc(-c3ccsc3)oc1C)CC2 | 1.97
17 | CCc1ccc(O)c(C(=O)N2CCN(CC(=O)N3CCCCC3)CC2)c1 | 9.06
18 | CC(NC(=O)N1CCCN(C)CC1)c1ccc(S(N)(=O)=O)cc1 (configuration not stated) | -11.7
19 | CCN(CC1CCOC1)C(=O)NCc1ccc(-n2cncn2)nc1 (configuration not stated) | 0.0529
20 | CC(c1cccnc1)N1CCN(C(=O)NCc2cnn(C)c2)CC1 (configuration not stated) | -2.38
21 | O=C(Cc1ccc2c(c1)CCO2)Nc1cccnc1-n1cncn1 | 3.94

Row | SMILES | cytotoxicity at 10 µM [%]
22 | CC(c1ccc(Cl)cc1)N1CCN(CCCS(C)(=O)=O)CC1 (configuration not stated) | -8.73
23 | Cc1nc2n(n1)CC(Nc1ccnc(-c3ccccc3)n1)CC2 (configuration not stated) | 3.43
24 | O=C(Nc1cccc(CN2CCC(CO)CC2)c1)c1cc(Cl)c[nH]1 | -150
25 | COCCn1ccc(NC(=O)Nc2ccncc2)n1 | 4.49
26 | CCOc1ncccc1C(=O)Nc1c(C)cnn1CC1CC1 | 1.62
27 | Cc1cc(C)cc(OCC(=O)N2CCC2)c1 | 2.01
28 | CN(C)CC(=O)N1CCN(c2cc(N3CCCC3CO)ncn2)CC1 (configuration not stated) | -4.19
29 | O=C(COc1ccccc1NCc1ccoc1)N1CCOCC1 | 3.61
30 | CCc1noc(CN(C)CCC(=O)Nc2ccc(Cl)cc2)n1 | 2.78
31 | O=S(=O)(CCNCc1cccc2c1OCCO2)N1CCOCC1 | -10.9
32 | N#Cc1cc(NC(=O)c2ccccc2)ccc1N1CCC(O)CC1 | -9.55
33 | CNC(=O)Nc1cc(-c2ccc(Br)cc2)nn1CCO | -1.35
34 | O=C(NCCCNC(=O)c1cccc(O)c1)Nc1ccc(F)cc1F | -11
35 | COCC1CN(Cc2ccncc2)Cc2nn(C)cc21 (configuration not stated) | -74.1
36 | CNc1nccc(-c2cnc3sc(C)c(C)n3c2=O)n1 | -2.78
37 | O=c1c(-c2ccnc(N3CCC[C@H]3CO)n2)cnc2sccn12 | -6.3
38 | CN(CCO)c1ncc(-c2ccc(NC(=O)[C@@H]3CCCCN3)cc2)cn1 | 0.609
39 | COCCN(C)C(C(=O)O)c1ccc(Cl)c(F)c1 (configuration not stated) | -2.46
40 | Cc1nccc(N[C@H]2CN(C(=O)C3(C#N)CCOCC3)C[C@@H]2C(C)C)n1 | 9.81
41 | CC(C)(CN1CCC2(CCOCC2)CC1)N1CCOCC1 | -148
42 | Cc1noc2ncnc(N3CCC(O)(Cn4ccnc4)CC3)c12 | 0.648

Row | SMILES | cytotoxicity at 10 µM [%]
43 | CCSc1ccc(C(=O)N2CC[C@](C)(O)[C@H](C)C2)s1 | -12.2
44 | NC(=O)NCCC(=O)N1CCC(c2cc(Cc3ccccc3)n[nH]2)CC1 | 1.5
45 | COCCn1ccnc1-c1[nH]cnc1C | -18.4
46 | COc1ccc(CCN2CC(NCc3ncc[nH]3)CC2=O)cc1 (configuration not stated) | 0.749
47 | COC(=O)NCC(=O)N(C)CC1Cc2ccccc2CN1C (configuration not stated) | -6.24
48 | CCC(=O)Nc1cccc(OCC(=O)N(C)CCCC2CCCO2)c1 (configuration not stated) | -4.63
49 | CN1CC2(CCC1=O)CCN(CC[C@@H](O)c1ccccc1)CC2 | -0.355
50 | CCc1cnc(NCC(C)Oc2cccnc2)nc1 (configuration not stated) | 0.977
51 | COCCNC(=O)c1cc(S(=O)(=O)N2CCCCC2)cs1 | -8.94
52 | NC(=O)c1c[nH]nc1NC(=O)c1cccc(Cl)c1 | -2.39
53 | CCn1cnnc1CNC(=O)N1CCN(c2cccc(C)c2)CC1 | -3.42
54 | O=C(c1cc2c(s1)CCOC2)N1CCCCC1Cn1cccn1 (configuration not stated) | -6.52
55 | c1ccc2oc(CN3CCCC3Cn3cncn3)nc2c1 (configuration not stated) | -17.2
56 | c1cncc(COc2ccccc2CNC2CCc3ncnn3C2)c1 (configuration not stated) | -3.69
57 | Cc1cnn(CCNCc2csc(-c3ccco3)n2)c1 | -5.28
58 | Cc1nc(CSCCC(=O)NCc2ccncc2)cs1 | -15.6
59 | OC(CN1CCC(c2ccn[nH]2)CC1)c1cc(F)ccc1F (configuration not stated) | -12.3
60 | O=C(c1cc2c(F)cccc2[nH]1)N1CCCCC1Cn1cccn1 (configuration not stated) | -7.95
61 | CCc1nc(C2CCCN2Cc2cnc(C)cn2)no1 (configuration not stated) | -14.6
62 | Cc1cc(C)n(CC2CCCN2C(=O)c2ccc(NC3CC3)nc2)n1 (configuration not stated) | 6.53
63 | CC(C)C1CCCN1CCCc1nc(-c2cccs2)no1 (configuration not stated) | -16

Row | SMILES | cytotoxicity at 10 µM [%]
64 | O=C1COc2c(cccc2C(=O)N2CCCC(n3cccn3)C2)N1 (configuration not stated) | -13.8
65 | Cc1ccc(N2CCCC(NCC3=Cc4ccccc4OC3)C2)nn1 (configuration not stated) | -10.2
66 | O=C(CCNC(=O)c1ccoc1)Nc1cccc(F)c1 | -8.63
67 | O=C(COCc1ccccc1Cl)N1CCCC(n2cccn2)C1 (configuration not stated) | 10
68 | C[C@@H](NC(=O)c1ccc(Cl)cc1)c1onc(-c2cccnc2)c1C(=O)O | -1.6
69 | O=C1CC2(CCCNC2)C(=O)N1Cc1cccc(Cl)c1 (configuration not stated) | -1.19
70 | CN1CC(=O)N(c2ccsc2)CC12CCN(C(=O)N1CCCC1)C2 (configuration not stated) | -72.6
71 | O=C(CC1CC1)N[C@@H]1CN(Cc2cccnc2)C[C@@H]2CCCO[C@@H]21 | -0.995
72 | COc1cc(CNC(C)Cn2cccn2)cc2c1OCCO2 (configuration not stated) | 1.67
73 | c1cnc(N2CCOCC3(CCCN(CC4CCOCC4)C3)C2)nc1 (configuration not stated) | -8.95
74 | Cn1cc(CN2C[C@@H](NC(=O)c3cscn3)[C@H]3OCCC[C@H]32)cn1 | -11.7
75 | CCN1C(=O)C(c2ccccc2)CC12CCN(Cc1cccnc1)CC2 (configuration not stated) | 4.65
76 | COCCN1C[C@H]2[C@@H](C1)N(Cc1cnn(C)c1)CC[C@H]2OC | 8.47
77 | COCCN1C[C@@H](c2ccccc2)[C@@]2(CCN(CC(=O)N(C)C)C2=O)C1 | 3.11
78 | CN(C)CC(=O)N1CCCC2(CCN(c3ccccc3)C2=O)C1 (configuration not stated) | -1.24
79 | CC(C)N1CCO[C@H]2CN(C(=O)c3ccsc3)C[C@H]21 | -72
80 | CO[C@H]1CCN(S(=O)(=O)c2cccs2)[C@H]1Cc1cccnc1 | -75.5
81 | CN1CC(=O)N(c2cccc(F)c2)CC12CCN(S(C)(=O)=O)C2 (configuration not stated) | 1.52
82 | O=C(c1ccccc1)N1C[C@H]2CCC[C@@]2(COCc2ccncc2)C1 | 1.59
